Reference: PubChem BioAssay
Records with an inconclusive call do not appear.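 How the source made its calls, unless noted: active means viability increase at or above a cutoff of the median across tested compounds plus 3 SD (cut at about 8.5% in these data, passing the limit was not always enough); inconclusive means some gains above the cutoff, reason not given; inactive means the rest.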

Tests used:
[1] = S. cerevisiae growth inhibition in permissive medium (OD615), pilot counter-assay for S. cerevisiae lifespan shortening project, permissive growth control (AID 705;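 active means growth inhibition above 25% in both replicates, a cutoff set 3 SD above the mean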); conditions: OD615, 24 h, at 10 µM, stronger effect = higher value
Procedure, shortened: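 System – S. cerevisiae with engineered DeaD lifespan system · Buffer or medium – SC raffinose/galactose permissive medium · Schedule – cells pre-grown 4 h, then 24 h compound exposure, 30 °C humidified · Technique – culture turbidity as optical density at 615 nm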

[2] = S. cerevisiae growth inhibition in restrictive medium, OD615, pilot screen, restrictive growth control, yeast lifespan reduction project (AID 706;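 active means growth inhibition above a set limit, 3 SD over mean compound inhibition, in both replicates, cut at about 43% in these data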;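 further: modified DeaD lifespan yeast strain shifted to restrictive glucose medium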); conditions: OD615, 48 h, at 10 µM, stronger effect = higher value
Procedure, shortened: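 Material: engineered S. cerevisiae DeaD strain / Medium: glucose-based CSMM-D restrictive medium / Compound: single dose of 10 µM compound final, 0.25% DMSO / Timing: 4 h pre-incubation, 48 h exposure at 30 °C / Technique: OD615 absorbance reading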

[3] = doxorubicin toxicity protection in MRP-1 cells – H69AR cells, CellTiter-Glo, duplicate, MRP-1 activator project, pilot screen (AID 807); conditions: H69AR viability with doxorubicin, CellTiter-Glo luminescence; at 10 µM; stronger effect = higher value;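 further: compound pretreatment 18-22 h then 72 h combined with doxorubicin; 0% = doxorubicin alone and 100% = vehicle without doxorubicin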
[4] = viability of HCT116 without oncogenic beta-catenin – human colon tumor cells, pilot screen (AID 823;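 active means cell viability at or below a set limit in both duplicate runs, the limit being the all-compound median minus 4 SD, cut at about 23% in these data, passing the limit was not always enough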;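 further: 0% = wells killed by 20 µM Hyamine and 100% = untreated DMSO cell wells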); conditions: HCT116 beta-catenin knockout viability, CellTiter-Glo, 60 h; at 10 µM; stronger effect = lower value
[5] = viability of PTEN-null HCT116 cells – cell-based, HCT116 clonal line, CellTiter-Glo, pilot screen (AID 824;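 active means viability at or below 27.92% in each of two runs, the all-compound median minus 4 SD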;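 further: 0% = 20 µM Hyamine control and 100% = vehicle cell control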); conditions: HCT116 PTEN-deleted viability, 60 h, at 10 µM, stronger effect = lower value
[6] = RAM pathway blockade in budding yeast – dse1pr::URA3 reporter, 5-FOA selection, pilot screen (AID 869;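 active means inhibition over a set limit, the all-compound mean plus 3 SD, in both replicate runs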;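 further: 0% = DMSO wells with no growth and 100% = 10 µM 1-NA-PP1 with full growth; RAM network block rescues cells from 5-FOA so hits raise OD615 growth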); conditions: S. cerevisiae dse1pr::URA3 5-FOA growth, OD615, 2 d; at 10 µM; stronger effect = higher value; strain carries analog-sensitive mutant Cbk1 kinase
[7] = RAM signaling pathway blockade in yeast – S. cerevisiae, Pdr1DBD-CYC8 efflux-inhibited sensitized strain, primary screen (AID 1298;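 active means RAM network inhibition above 8.4% in each of two replicates, 3 SD over the compound average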;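 further: 0% = DMSO untreated cells without growth and 100% = 10 µM 1-NA-PP1 full growth; higher means more yeast growth rescued from 5-FOA killing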); conditions: S. cerevisiae cbk1-as DSE1-URA3 strain, 5-FOA growth OD615, 2 d; at 50 µM; stronger effect = higher value

CCC(Cc1ccccc1)NC(=O)CN1C(=O)CSc2ncccc21 (stereo not drawn)
inactive: growth inhibition [1] -2.26% | growth inhibition [2] -14.6% | viability increase [3] -2.81% | viability [4] 85% | viability [5] 75.7% | inhibition [6] 0.665% | RAM network inhibition [7] -0.97%

CCCOC(=O)c1ccc(-n2nnnc2SCC(=O)N2CCCCC2)cc1
inactive: growth inhibition [1] -11.6% | growth inhibition [2] -5.64% | viability increase [3] -0.35% | viability [4] 80.3% | viability [5] 86% | inhibition [6] 0.595% | RAM network inhibition [7] 0.04%

CCc1c(C)nc2[nH]nc(-c3ccccc3)n2c1=O
inactive: growth inhibition [1] -20.2% | growth inhibition [2] -10.2% | viability increase [3] 0.32% | viability [4] 96.2% | viability [5] 99.1% | inhibition [6] 1.69% | RAM network inhibition [7] 4.8%

OCCCc1nc2n(n1)C(c1cccs1)C=C(c1ccccc1)N2 (stereo not drawn)
inactive: growth inhibition [1] -17.7% | growth inhibition [2] -5.79% | viability increase [3] -4.73% | viability [4] 83.6% | viability [5] 84.7% | inhibition [6] 3.25% | RAM network inhibition [7] 3.92%

CN(C)CCNC(=O)c1ccc(CS(=O)(=O)c2c(Cl)cccc2Cl)o1
inactive: growth inhibition [1] -2.3% | growth inhibition [2] -9.77% | viability increase [3] -1.24% | viability [4] 99.2% | viability [5] 97.6% | inhibition [6] 2.96% | RAM network inhibition [7] -1.13%

Cc1occc1C(=O)Nc1nnc(-c2ccncc2)s1
inactive: growth inhibition [1] 4.81% | growth inhibition [2] 5.91% | viability increase [3] -0.28% | viability [4] 100% | viability [5] 104% | inhibition [6] 0.705% | RAM network inhibition [7] -1.3%

COc1ccc(N(CC(=O)Nc2cc(OC)ccc2OC)S(=O)(=O)c2c(C)nn(C)c2C)cc1
inactive: growth inhibition [1] -7.47% | growth inhibition [2] -15.8% | viability increase [3] -4.82% | viability [4] 95.6% | viability [5] 81% | inhibition [6] 1.36% | RAM network inhibition [7] 0.21%

CSC1=NCCN1C(=O)c1ccco1
inactive: growth inhibition [1] 1.44% | growth inhibition [2] -4.79% | viability increase [3] 0.04% | viability [4] 103% | viability [5] 98.3% | inhibition [6] 0.865% | RAM network inhibition [7] 3.19%

COCC(=O)Nc1ccc(C(N)=O)cc1
inactive: growth inhibition [1] -13.6% | growth inhibition [2] -6.43% | viability increase [3] -0.44% | viability [4] 96.5% | viability [5] 95.3% | inhibition [6] 1.91% | RAM network inhibition [7] 7.41%

COC1=CC(=O)OC12CCCCC2
inactive: growth inhibition [1] 3.99% | growth inhibition [2] -2.73% | viability increase [3] -0.88% | viability [4] 94.7% | viability [5] 95.8% | inhibition [6] 1.27% | RAM network inhibition [7] 2.11%

CC1CN(c2nc3c(c(=O)[nH]c(=O)n3C)n2Cc2ccccc2F)CC(C)O1 (stereo not drawn)
inactive: growth inhibition [1] -3.05% | growth inhibition [2] 2.61% | viability increase [3] -1.3% | viability [4] 99.1% | viability [5] 90.7% | inhibition [6] 1.68% | RAM network inhibition [7] 0.95%

Cc1cc(C)c(NC(=O)CN2CCN(C)CC2)c(C)c1
inactive: growth inhibition [1] -1.99% | growth inhibition [2] 4.72% | viability increase [3] -1.53% | viability [4] 112% | viability [5] 92.3% | inhibition [6] 2.21% | RAM network inhibition [7] 1.38%

CCc1nccn1S(=O)(=O)c1ccc2ccccc2c1
inactive: growth inhibition [1] 0.77% | growth inhibition [2] -2.31% | viability increase [3] -1.22% | viability [4] 102% | viability [5] 103% | inhibition [6] 0.7% | RAM network inhibition [7] 3.49%

Cc1nc(SCC(=O)NCc2ccco2)c2oc3ccccc3c2n1
inactive: growth inhibition [1] -0.535% | growth inhibition [2] 1.3% | viability increase [3] -2.69% | viability [4] 95.2% | viability [5] 94% | inhibition [6] 0.86% | RAM network inhibition [7] 2.53%

O=C(NCc1ccco1)C1CCN(S(=O)(=O)c2cccc3cccnc23)CC1
inactive: growth inhibition [1] 5.31% | growth inhibition [2] 5.93% | viability increase [3] -2.72% | viability [4] 99.4% | viability [5] 93.8% | inhibition [6] 2.12% | RAM network inhibition [7] 2.63%

CCCOc1ccc(N2C(=O)CC(N3CCN(c4ccccc4F)CC3)C2=O)cc1 (stereo not drawn)
inactive: growth inhibition [1] -0.95% | growth inhibition [2] -3.87% | viability increase [3] 1.4% | viability [4] 94.7% | viability [5] 96.4% | inhibition [6] 0.125% | RAM network inhibition [7] 7.05%

Nc1nc2n(n1)C(c1ccccc1)CC(c1ccc(F)cc1)N2 (stereo not drawn)
inactive: growth inhibition [1] -2.32% | growth inhibition [2] 16.9% | viability increase [3] -0.53% | viability [4] 97.9% | viability [5] 98.2% | inhibition [6] 0.145% | RAM network inhibition [7] 0.84%

COc1ccc(S(=O)(=O)N2Cc3ccccc3CC2C(=O)O)cc1OC (stereo not drawn)
inactive: growth inhibition [1] 6.5% | growth inhibition [2] 3.09% | viability increase [3] 0.39% | viability [4] 104% | viability [5] 96.1% | inhibition [6] 1.33% | RAM network inhibition [7] 5.1%

CN1C(=O)NC(c2ccccc2)C2=C1CN(Cc1ccco1)C2=O (stereo not drawn)
inactive: growth inhibition [1] -6.95% | growth inhibition [2] -14.4% | viability increase [3] -2.48% | viability [4] 90.4% | viability [5] 89.7% | inhibition [6] 1.47% | RAM network inhibition [7] 3%
